Test results taken from ChEMBL document CHEMBL3244249, “Studies on vitamin D (calciferol) and its analogues. 15. 24-Nor-1alpha,25-dihydroxyvitamin D3 and 24-nor-25-hydroxy-5,6-trans-vitamin D3” (1978).
Each block holds one compound with its values, some of them ahead of it. Calls of active or inactive are those of the source. No cut-off for these calls is given here.

Legend:
Gallus gallus [1] = organism: Gallus gallus; assay: Displacement of [3H]-1-alpha,25-(OH)2-D3 from chicken intestinal cytosol chromatin receptor after 30 mins by scintillation counting relative to 1-alpha,25-(OH)2-D3
Outline: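 Reconstituted chick intestinal cytosol–chromatin receptor system. Nonradioactive competitor plus tritiated 1α,25-(OH)2-D3 (2 × 10^-8 M, constant saturating) with chromatin (375 μg DNA) in cytosol, incubated 30 min at 25 °C. Chromatin reisolated by centrifugation, washed three times (0.5% Triton X-100, 0.01 M Tris-HCl pH 8.5), and bound tritium counted by liquid scintillation. Expressed as RCI, with 1α,25-(OH)2-D3 set at 100.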

Gallus gallus [2] = assay: Induction of intestinal calcium absorption in vitamin-D-deficient chicken assessed per 0.2 ml of plasma at 163 nmol, ip using 45Ca2+ and 40Ca2+ after 5 to 36 hrs; format: functional, organism-based
Outline: (§1)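 Rachitic chicks given a single 163-nmol intraperitoneal dose and sampled between 5 and 36 h afterward. ICA and BCM were read by the Hibberd–Norman procedure: duodenal 45Ca2+/40Ca2+ load, then serum collected 30 min later. ICA was taken as serum radioactivity and BCM as serum calcium by atomic absorption.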

Gallus gallus [3] = assay: Induction of bone calcium mobilization in vitamin-D-deficient chicken assessed per 100 ml of serum at 0.60 nmol, ip using 45Ca2+ and 40Ca2+ after 12 hrs; format: functional
Outline: (§2)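 White Leghorn cockerels raised 4 weeks on a rachitogenic low-calcium diet without vitamin D, switched to a zero-calcium diet 3 days before assay. Analogue given intraperitoneally. Under light ether anesthesia, 5 μCi 45Ca2+ plus 4 mg 40Ca2+ carrier was put into the exposed duodenum. Birds were decapitated 30 min later and blood allowed to clot. Serum Ca2+ measured by atomic absorption on diluted serum, as mg/100 mL ± SEM.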

Gallus gallus [4] = assay: Induction of intestinal calcium absorption in vitamin-D-deficient chicken assessed per 0.2 ml of plasma at 3 nmol, ip using 45Ca2+ and 40Ca2+ after 12 hrs; format: functional
Outline: (§3)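 Rachitic White Leghorn cockerels (4 weeks on a rachitogenic low-calcium diet without vitamin D, zero-calcium diet for the final 3 days) dosed intraperitoneally. Under light ether anesthesia, 5 μCi 45Ca2+ plus 4 mg 40Ca2+ carrier was placed in the duodenum. Birds were decapitated after 30 min. 45Ca radioactivity counted per 0.2 mL serum aliquot (cpm ± SEM). The enhancement ratio is relative to vitamin D-deficient controls.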

Gallus gallus [5] = assay: Induction of bone calcium mobilization in vitamin-D-deficient chicken assessed per 100 ml of serum at 3 nmol, ip using 45Ca2+ and 40Ca2+ after 12 hrs; format: functional; outline: as §2
Gallus gallus [6] = assay: Induction of intestinal calcium absorption in vitamin-D-deficient chicken assessed per 0.2 ml of plasma at 3 nmol, ip using 45Ca2+ and 40Ca2+ after 12 hrs relative to control; format: functional; outline: as §3
Gallus gallus [7] = assay: Induction of intestinal calcium absorption in vitamin-D-deficient chicken assessed per 0.2 ml of plasma at 0.60 nmol, ip using 45Ca2+ and 40Ca2+ after 12 hrs; format: functional; outline: as §3
Gallus gallus [8] = assay: Induction of bone calcium mobilization in vitamin-D-deficient chicken assessed per 100 ml of serum at 163 nmol, ip using 45Ca2+ and 40Ca2+ after 5 to 36 hrs; format: functional, organism-based; outline: as §1
Gallus gallus [9] = assay: Induction of intestinal calcium absorption in vitamin-D-deficient chicken assessed per 0.2 ml of plasma at 0.60 nmol, ip using 45Ca2+ and 40Ca2+ after 12 hrs relative to control; format: functional; outline: as §3
Gallus gallus [10] = assay: Induction of intestinal calcium absorption in vitamin-D-deficient chicken assessed per 0.2 ml of plasma at 3.3 nmol, ip using 45Ca2+ and 40Ca2+ after 24 hrs relative to control; format: functional; outline: as §3
Gallus gallus [11] = assay: Induction of intestinal calcium absorption in vitamin-D-deficient chicken assessed per 0.2 ml of plasma at 3.3 nmol, ip using 45Ca2+ and 40Ca2+ after 24 hrs; format: functional; outline: as §3
Gallus gallus [12] = assay: Induction of bone calcium mobilization in vitamin-D-deficient chicken assessed per 100 ml of serum at 3.3 nmol, ip using 45Ca2+ and 40Ca2+ after 24 hrs; format: functional; outline: as §2
Gallus gallus [13] = assay: Induction of bone calcium mobilization in vitamin-D-deficient chicken assessed per 100 ml of serum at 62 nmol, ip using 45Ca2+ and 40Ca2+ after 36 hrs; format: functional; outline: as §2
Gallus gallus [14] = assay: Induction of intestinal calcium absorption in vitamin-D-deficient chicken assessed per 0.2 ml of plasma at 0.62 nmol, ip using 45Ca2+ and 40Ca2+ after 14 hrs relative to control; format: functional; outline: as §3
Gallus gallus [15] = assay: Induction of bone calcium mobilization in vitamin-D-deficient chicken assessed per 100 ml of serum at 62 nmol, ip using 45Ca2+ and 40Ca2+ after 24 hrs; format: functional; outline: as §2
Gallus gallus [16] = assay: Induction of intestinal calcium absorption in vitamin-D-deficient chicken assessed per 0.2 ml of plasma at 62 nmol, ip using 45Ca2+ and 40Ca2+ after 18 hrs; format: functional; outline: as §3
Gallus gallus [17] = assay: Induction of bone calcium mobilization in vitamin-D-deficient chicken assessed per 100 ml of serum at 15.5 nmol, ip using 45Ca2+ and 40Ca2+ after 14 hrs; format: functional; outline: as §2
Gallus gallus [18] = assay: Induction of bone calcium mobilization in vitamin-D-deficient chicken assessed per 100 ml of serum at 3.1 nmol, ip using 45Ca2+ and 40Ca2+ after 14 hrs; format: functional; outline: as §2
Gallus gallus [19] = assay: Induction of bone calcium mobilization in vitamin-D-deficient chicken assessed per 100 ml of serum at 310 nmol, ip using 45Ca2+ and 40Ca2+ after 14 hrs; format: functional; outline: as §2
Gallus gallus [20] = assay: Induction of intestinal calcium absorption in vitamin-D-deficient chicken assessed per 0.2 ml of plasma at 310 nmol, ip using 45Ca2+ and 40Ca2+ after 14 hrs; format: functional; outline: as §3
Gallus gallus [21] = assay: Induction of intestinal calcium absorption in vitamin-D-deficient chicken assessed per 0.2 ml of plasma at 15.5 nmol, ip using 45Ca2+ and 40Ca2+ after 14 hrs relative to control; format: functional; outline: as §3
Gallus gallus [22] = assay: Induction of intestinal calcium absorption in vitamin-D-deficient chicken assessed per 0.2 ml of plasma at 62 nmol, ip using 45Ca2+ and 40Ca2+ after 18 hrs relative to control; format: functional; outline: as §3
Gallus gallus [23] = assay: Induction of intestinal calcium absorption in vitamin-D-deficient chicken assessed per 0.2 ml of plasma at 62 nmol, ip using 45Ca2+ and 40Ca2+ after 36 hrs relative to control; format: functional; outline: as §3
Gallus gallus [24] = assay: Induction of intestinal calcium absorption in vitamin-D-deficient chicken assessed per 0.2 ml of plasma at 62 nmol, ip using 45Ca2+ and 40Ca2+ after 36 hrs; format: functional; outline: as §3
Gallus gallus [25] = assay: Induction of intestinal calcium absorption in vitamin-D-deficient chicken assessed per 0.2 ml of plasma at 310 nmol, ip using 45Ca2+ and 40Ca2+ after 14 hrs relative to control; format: functional; outline: as §3
Gallus gallus [26] = assay: Induction of bone calcium mobilization in vitamin-D-deficient chicken assessed per 100 ml of serum at 62 nmol, ip using 45Ca2+ and 40Ca2+ after 14 hrs; format: functional; outline: as §2
Gallus gallus [27] = assay: Induction of intestinal calcium absorption in vitamin-D-deficient chicken assessed per 0.2 ml of plasma at 62 nmol, ip using 45Ca2+ and 40Ca2+ after 14 hrs relative to control; format: functional; outline: as §3
Gallus gallus [28] = assay: Induction of intestinal calcium absorption in vitamin-D-deficient chicken assessed per 0.2 ml of plasma at 3.1 nmol, ip using 45Ca2+ and 40Ca2+ after 14 hrs relative to control; format: functional; outline: as §3
Gallus gallus [29] = assay: Induction of intestinal calcium absorption in vitamin-D-deficient chicken assessed per 0.2 ml of plasma at 62 nmol, ip using 45Ca2+ and 40Ca2+ after 14 hrs; format: functional; outline: as §3
Gallus gallus [30] = assay: Induction of intestinal calcium absorption in vitamin-D-deficient chicken assessed per 0.2 ml of plasma at 15.5 nmol, ip using 45Ca2+ and 40Ca2+ after 14 hrs; format: functional; outline: as §3
Gallus gallus [31] = assay: Induction of bone calcium mobilization in vitamin-D-deficient chicken assessed per 100 ml of serum at 62 nmol, ip using 45Ca2+ and 40Ca2+ after 18 hrs; format: functional; outline: as §2
Gallus gallus [32] = assay: Induction of intestinal calcium absorption in vitamin-D-deficient chicken assessed per 0.2 ml of plasma at 62 nmol, ip using 45Ca2+ and 40Ca2+ after 24 hrs relative to control; format: functional; outline: as §3
Gallus gallus [33] = assay: Induction of intestinal calcium absorption in vitamin-D-deficient chicken assessed per 0.2 ml of plasma at 62 nmol, ip using 45Ca2+ and 40Ca2+ after 24 hrs; format: functional; outline: as §3
Gallus gallus [34] = assay: Induction of bone calcium mobilization in vitamin-D-deficient chicken assessed per 100 ml of serum at 0.62 nmol, ip using 45Ca2+ and 40Ca2+ after 14 hrs; format: functional; outline: as §2
Gallus gallus [35] = assay: Induction of intestinal calcium absorption in vitamin-D-deficient chicken assessed per 0.2 ml of plasma at 3.1 nmol, ip using 45Ca2+ and 40Ca2+ after 14 hrs; format: functional; outline: as §3
Gallus gallus [36] = assay: Induction of intestinal calcium absorption in vitamin-D-deficient chicken assessed per 0.2 ml of plasma at 0.62 nmol, ip using 45Ca2+ and 40Ca2+ after 14 hrs; format: functional; outline: as §3

Compound: C=C1/C(=C\C=C2/CCC[C@]3(C)[C@@H]([C@H](C)CCCC(C)(C)O)CC[C@@H]23)C[C@@H](O)C[C@@H]1O [CALCITRIOL]
Activity (Gallus gallus [2]): Active
Activity (Gallus gallus [3]): 6.6 mg
Activity (Gallus gallus [4]): 1320 cpm
Activity (Gallus gallus [5]): 6.1 mg
Ratio (Gallus gallus [6]): 2.5
Activity (Gallus gallus [7]): 1630 cpm
Activity (Gallus gallus [8]): Active
Ratio (Gallus gallus [9]): 3.1

Compound: C=C1CC[C@H](O)C/C1=C/C=C1\CCC[C@]2(C)[C@@H]([C@H](C)CCCC(C)C)CC[C@@H]12 [CHOLECALCIFEROL]
Ratio (Gallus gallus [10]): 4.6
Activity (Gallus gallus [11]): 2430 cpm
Activity (Gallus gallus [12]): 6.3 mg

Compound: C=C1CC[C@H](O)C/C1=C/C=C1\CCC[C@]2(C)[C@@H]([C@H](C)CCCC(C)(C)O)CC[C@@H]12
Activity (Gallus gallus [2]): Active
Activity (Gallus gallus [8]): Active

Further lines, with some results ahead:

RCI (Gallus gallus [1]): 0.066%
Compound: C=C1CC[C@H](O)C/C1=C\C=C1/CCC[C@]2(C)[C@@H]([C@H](C)CCCCC(C)(C)O)CC[C@@H]12

RCI (Gallus gallus [1]): 0.58%
Compound: C=C1CC[C@H](O)C/C1=C\C=C1/CCC[C@]2(C)[C@@H]([C@H](C)CCCC(C)(C)O)CC[C@@H]12
Activity (Gallus gallus [2]): Active
Activity (Gallus gallus [8]): Active

RCI (Gallus gallus [1]): 46%
Compound: C=C1/C(=C\C=C2/CCC[C@]3(C)[C@@H]([C@H](C)CCC(C)(C)O)CC[C@@H]23)C[C@@H](O)C[C@@H]1O
Activity (Gallus gallus [13]): 4.3 mg
Ratio (Gallus gallus [14]): 0.8
Activity (Gallus gallus [15]): 5.4 mg
Activity (Gallus gallus [16]): 1470 cpm
Activity (Gallus gallus [17]): 5.1 mg
Activity (Gallus gallus [18]): 4.4 mg
Activity (Gallus gallus [19]): 6.5 mg
Activity (Gallus gallus [20]): 1530 cpm
Ratio (Gallus gallus [21]): 1.3
Ratio (Gallus gallus [22]): 2.8
Ratio (Gallus gallus [23]): 1.1
Activity (Gallus gallus [24]): 590 cpm
Ratio (Gallus gallus [25]): 2.9
Activity (Gallus gallus [26]): 5 mg
Ratio (Gallus gallus [27]): 1.8
Ratio (Gallus gallus [28]): 1.1
Activity (Gallus gallus [29]): 930 cpm
Activity (Gallus gallus [30]): 680 cpm
Activity (Gallus gallus [31]): 5.6 mg
Ratio (Gallus gallus [32]): 1.5
Activity (Gallus gallus [33]): 770 cpm
Activity (Gallus gallus [34]): 4.8 mg
Activity (Gallus gallus [35]): 560 cpm
Activity (Gallus gallus [36]): 420 cpm

RCI (Gallus gallus [1]): 0.1%
Compound: C=C1CC[C@H](O)C/C1=C\C=C1/CCC[C@]2(C)[C@@H]([C@H](C)CCC(C)(C)O)CC[C@@H]12
Activity (Gallus gallus [2]): inactive
Activity (Gallus gallus [8]): inactive
